Data from ChEMBL document CHEMBL1132299, “Phosphinic pseudo-tripeptides as potent inhibitors of matrix metalloproteinases: a structure-activity study” (J Med Chem, 1999).

Experiments:
[1] = target: T1, Stromelysin-3 (Mus musculus, UniProt Q02853); assay: Binding affinity against matrix metalloprotease-11.
T1 sequence (Q02853 whole entry): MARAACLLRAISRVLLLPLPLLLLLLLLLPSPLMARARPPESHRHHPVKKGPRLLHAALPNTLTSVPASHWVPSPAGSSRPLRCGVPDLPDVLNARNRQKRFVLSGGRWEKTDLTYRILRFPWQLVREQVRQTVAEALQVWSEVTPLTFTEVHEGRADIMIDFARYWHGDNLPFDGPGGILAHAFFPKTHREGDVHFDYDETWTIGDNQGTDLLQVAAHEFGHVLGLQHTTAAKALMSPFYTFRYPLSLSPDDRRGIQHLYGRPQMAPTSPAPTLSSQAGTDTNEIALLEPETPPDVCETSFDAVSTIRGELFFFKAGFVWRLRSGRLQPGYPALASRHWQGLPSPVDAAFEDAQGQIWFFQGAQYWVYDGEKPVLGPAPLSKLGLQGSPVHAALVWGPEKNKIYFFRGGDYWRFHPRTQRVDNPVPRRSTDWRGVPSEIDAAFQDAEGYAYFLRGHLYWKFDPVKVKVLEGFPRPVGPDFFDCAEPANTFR
Outline: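 Mouse MMP-11 catalytic domain from E. coli BL21 DE3 pLysS, assayed in stirred quartz cuvettes in 50 mM Tris/HCl pH 6.8, 10 mM CaCl2 at 25 °C. Substrate was Mca-Pro-Leu-Ala-Cys(OMeBn)-Trp-Ala-Arg-Dpa-NH2 (Km 0.2 µM), with fluorescence read-out. Percent inhibition was measured in triplicate at five concentrations (20–80% range), and Ki was derived by the Horovitz–Levitski method.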

[2] = target: T2, Matrix metalloproteinase-9 (Homo sapiens, UniProt P14780); assay: Binding affinity against matrix metalloprotease-9 (gelatinase-B).
Outline: (§1)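 Full-length human pro-MMP-2, -9 and -8 were expressed in NSO myeloma cells and activated with 4-aminophenylmercuric acetate just before use. Run at 25 °C in 50 mM Tris/HCl pH 6.8, 10 mM CaCl2, with 0.2–5 nM enzyme and 6 µM Mca-Pro-Leu-Gly-Leu-Dpa-Ala-Arg-NH2; fluorescence 340/400 nm, 30 min. Km: MMP-2 49, MMP-9 14, MMP-8 61 µM. Triplicate, five inhibitor levels; Ki by Horovitz–Levitski.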

[3] = target: T3, Matrilysin (Homo sapiens) (UniProt P09237); assay: In vitro inhibition of MMP-7 at 2 uM.
T3 sequence (whole entry): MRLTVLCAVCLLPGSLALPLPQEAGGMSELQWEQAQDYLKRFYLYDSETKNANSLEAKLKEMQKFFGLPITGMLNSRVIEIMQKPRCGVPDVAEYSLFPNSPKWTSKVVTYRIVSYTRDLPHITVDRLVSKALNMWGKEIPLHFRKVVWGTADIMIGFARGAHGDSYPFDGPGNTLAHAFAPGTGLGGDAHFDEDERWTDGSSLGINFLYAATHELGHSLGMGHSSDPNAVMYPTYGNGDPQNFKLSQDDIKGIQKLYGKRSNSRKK

[4] = target: T4, 72 kDa type IV collagenase (Homo sapiens, UniProt P08253); assay: Binding affinity against matrix metalloprotease-2 (gelatinase-A).; outline: as §1
Target sequence in this assay (P08253 whole entry): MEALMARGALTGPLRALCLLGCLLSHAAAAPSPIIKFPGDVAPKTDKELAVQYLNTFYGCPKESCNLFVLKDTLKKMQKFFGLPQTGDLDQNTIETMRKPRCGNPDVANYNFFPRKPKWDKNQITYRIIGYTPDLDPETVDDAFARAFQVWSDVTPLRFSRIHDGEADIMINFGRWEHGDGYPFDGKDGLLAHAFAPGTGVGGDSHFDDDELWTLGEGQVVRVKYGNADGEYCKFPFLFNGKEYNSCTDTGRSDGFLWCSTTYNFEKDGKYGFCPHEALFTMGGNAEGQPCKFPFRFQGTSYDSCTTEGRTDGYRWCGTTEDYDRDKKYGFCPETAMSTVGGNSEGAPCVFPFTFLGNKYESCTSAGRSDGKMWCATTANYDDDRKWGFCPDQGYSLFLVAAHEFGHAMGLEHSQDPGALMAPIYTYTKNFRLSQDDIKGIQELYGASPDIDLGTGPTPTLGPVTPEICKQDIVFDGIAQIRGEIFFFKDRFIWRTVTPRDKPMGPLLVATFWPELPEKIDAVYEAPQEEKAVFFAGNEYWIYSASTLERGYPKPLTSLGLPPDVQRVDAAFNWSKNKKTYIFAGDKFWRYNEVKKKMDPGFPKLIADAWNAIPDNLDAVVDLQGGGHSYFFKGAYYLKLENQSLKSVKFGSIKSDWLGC

[5] = target: T5, Interstitial collagenase (Homo sapiens) (UniProt P03956); assay: In vitro inhibition of MMP-1 at 2 uM.
T5 sequence (whole entry): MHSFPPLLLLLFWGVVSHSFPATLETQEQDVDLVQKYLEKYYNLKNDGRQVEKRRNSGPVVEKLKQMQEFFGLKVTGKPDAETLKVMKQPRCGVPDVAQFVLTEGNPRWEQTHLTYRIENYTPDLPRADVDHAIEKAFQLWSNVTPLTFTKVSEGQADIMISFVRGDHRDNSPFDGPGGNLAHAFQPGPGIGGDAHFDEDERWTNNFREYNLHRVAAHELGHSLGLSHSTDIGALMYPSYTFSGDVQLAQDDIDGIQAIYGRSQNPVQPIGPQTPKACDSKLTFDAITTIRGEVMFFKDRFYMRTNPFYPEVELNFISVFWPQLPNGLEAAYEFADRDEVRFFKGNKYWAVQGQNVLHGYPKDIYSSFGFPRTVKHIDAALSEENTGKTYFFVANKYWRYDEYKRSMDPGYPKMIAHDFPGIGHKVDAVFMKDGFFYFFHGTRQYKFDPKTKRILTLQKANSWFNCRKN

[6] = target: T6, Neutrophil collagenase (Homo sapiens, UniProt P22894); assay: Inhibition of matrix metalloprotease-8; outline: as §1
Target sequence in this assay (P22894 whole entry): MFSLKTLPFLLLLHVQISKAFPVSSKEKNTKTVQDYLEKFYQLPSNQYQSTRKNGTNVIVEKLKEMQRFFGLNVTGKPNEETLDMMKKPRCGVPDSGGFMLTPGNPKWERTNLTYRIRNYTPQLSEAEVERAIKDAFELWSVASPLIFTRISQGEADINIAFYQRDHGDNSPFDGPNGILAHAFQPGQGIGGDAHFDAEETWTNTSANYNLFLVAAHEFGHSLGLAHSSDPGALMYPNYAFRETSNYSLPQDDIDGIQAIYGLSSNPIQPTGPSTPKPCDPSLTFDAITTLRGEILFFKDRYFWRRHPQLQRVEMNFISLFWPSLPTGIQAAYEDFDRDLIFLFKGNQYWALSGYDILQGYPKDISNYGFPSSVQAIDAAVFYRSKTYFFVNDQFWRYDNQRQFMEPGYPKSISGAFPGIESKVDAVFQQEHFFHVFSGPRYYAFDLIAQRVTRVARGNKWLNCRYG

[7] = target: T7, Matrix metalloproteinase-14 (Homo sapiens, UniProt P50281); assay: Binding affinity against matrix metalloprotease-14 MTI-MMP.
Outline: (§2)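 Catalytic domains of human MMP-14 and MMP-7 were expressed in E. coli BL21 DE3 pLysS. Buffer 50 mM Tris/HCl pH 6.8, 10 mM CaCl2, 25 °C; 0.2–5 nM enzyme; 6 µM Mca-Pro-Leu-Gly-Leu-Dpa-Ala-Arg-NH2 read by fluorescence (ex 340, em 400 nm) for 30 min. Km: MMP-14 21, MMP-7 67 µM. Five inhibitor concentrations in triplicate; Ki by Horovitz–Levitski method.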

[8] = target: T6, Neutrophil collagenase; assay: Compound was tested for its binding affinity against MMP-8 HNC at 1 uM
Target sequence in this assay (P22894 101-467 limits assumed): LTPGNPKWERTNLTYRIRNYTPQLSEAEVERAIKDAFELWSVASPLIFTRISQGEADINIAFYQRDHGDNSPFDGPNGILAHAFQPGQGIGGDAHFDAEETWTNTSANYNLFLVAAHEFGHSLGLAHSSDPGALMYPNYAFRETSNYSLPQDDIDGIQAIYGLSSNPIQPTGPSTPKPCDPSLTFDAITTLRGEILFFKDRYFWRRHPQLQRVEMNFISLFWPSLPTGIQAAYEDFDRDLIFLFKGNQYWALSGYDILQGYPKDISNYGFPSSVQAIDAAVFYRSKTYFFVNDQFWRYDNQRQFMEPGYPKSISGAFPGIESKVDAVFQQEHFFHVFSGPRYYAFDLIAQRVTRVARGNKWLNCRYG

[9] = target: T4, 72 kDa type IV collagenase; assay: Inhibition of MMP-2 gelatinase-A at 2 uM
Target sequence in this assay (P08253 110-660 limits assumed): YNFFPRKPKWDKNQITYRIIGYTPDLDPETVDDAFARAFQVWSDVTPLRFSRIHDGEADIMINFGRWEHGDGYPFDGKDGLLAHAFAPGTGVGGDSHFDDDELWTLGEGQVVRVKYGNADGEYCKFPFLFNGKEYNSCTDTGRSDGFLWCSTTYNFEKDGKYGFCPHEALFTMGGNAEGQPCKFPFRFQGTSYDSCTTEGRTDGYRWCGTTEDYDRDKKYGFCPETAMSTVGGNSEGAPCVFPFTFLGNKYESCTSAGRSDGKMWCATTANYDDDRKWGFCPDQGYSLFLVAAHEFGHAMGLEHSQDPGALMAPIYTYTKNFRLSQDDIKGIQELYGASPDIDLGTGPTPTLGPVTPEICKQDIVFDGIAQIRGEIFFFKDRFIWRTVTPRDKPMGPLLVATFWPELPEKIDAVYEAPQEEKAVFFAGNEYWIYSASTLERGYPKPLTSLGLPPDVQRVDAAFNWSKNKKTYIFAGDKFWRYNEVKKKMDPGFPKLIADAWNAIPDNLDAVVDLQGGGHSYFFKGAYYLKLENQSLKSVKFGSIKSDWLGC

[10] = target: T8, Stromelysin-3 (Mus musculus) (UniProt Q02853); conditions: Homo sapiens; 1 uM
T8 sequence (whole entry): T1 sequence (Q02853 whole entry)

[11] = target: T2, Matrix metalloproteinase-9; assay: Inhibition of Matrix metalloprotease-9, gelatinase-B at 2 uM
[12] = target: T9, Matrilysin (Homo sapiens, UniProt P09237); assay: (§3) Inhibition of Matrix metalloprotease-7 Matrilysin; outline: as §2
T9 sequence (P09237 whole entry): T3 sequence (whole entry)

[13] = target: T5, Interstitial collagenase (Homo sapiens); assay: Inhibition of matrix metalloprotease-1; conditions: concentration not given here
Outline: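 Human full-length pro-MMP-1 was expressed in NSO myeloma cells and activated just before use with trypsin (10 µg/mL, 25 min, 25 °C), then BPTI (100 µg/mL). Assay: 50 mM Tris/HCl pH 6.8, 10 mM CaCl2, 25 °C, 0.2–5 nM enzyme, 6 µM Mca-Pro-Leu-Gly-Leu-Dpa-Ala-Arg-NH2, fluorescence 340/400 nm over 30 min. Km 100 µM. Triplicate inhibition at five concentrations (20–80% range) gave Ki by the Horovitz–Levitski method.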

[14] = target: T3, Matrilysin (Homo sapiens); assay: as §3; outline: as §2
[15] = target: T8, Stromelysin-3 (Mus musculus); assay: Inhibition of MMP-11, stromelysin-3 at 1 uM
[16] = target: T5, Interstitial collagenase (Homo sapiens); assay: Inhibition of matrix metalloprotease-1 at 5 uM
[17] = target: T7, Matrix metalloproteinase-14; assay: Inhibition of MMP-14 membrane-type-MMP at 10 uM
Outline: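 Human MMP-14 catalytic domain, expressed in E. coli BL21 DE3 pLysS. Assay in 50 mM Tris/HCl pH 6.8 with 10 mM CaCl2 at 25 °C, using 0.2–5 nM enzyme and 6 μM Mca-Pro-Leu-Gly-Leu-Dpa-Ala-Arg-NH2. Reaction started by adding substrate; fluorescence read at 400 nm (ex 340 nm) over 30 min. Time-dependent inhibitors were preincubated with enzyme for at least 1 h. Percent inhibition from triplicates.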

T2 sequence (P14780 whole entry): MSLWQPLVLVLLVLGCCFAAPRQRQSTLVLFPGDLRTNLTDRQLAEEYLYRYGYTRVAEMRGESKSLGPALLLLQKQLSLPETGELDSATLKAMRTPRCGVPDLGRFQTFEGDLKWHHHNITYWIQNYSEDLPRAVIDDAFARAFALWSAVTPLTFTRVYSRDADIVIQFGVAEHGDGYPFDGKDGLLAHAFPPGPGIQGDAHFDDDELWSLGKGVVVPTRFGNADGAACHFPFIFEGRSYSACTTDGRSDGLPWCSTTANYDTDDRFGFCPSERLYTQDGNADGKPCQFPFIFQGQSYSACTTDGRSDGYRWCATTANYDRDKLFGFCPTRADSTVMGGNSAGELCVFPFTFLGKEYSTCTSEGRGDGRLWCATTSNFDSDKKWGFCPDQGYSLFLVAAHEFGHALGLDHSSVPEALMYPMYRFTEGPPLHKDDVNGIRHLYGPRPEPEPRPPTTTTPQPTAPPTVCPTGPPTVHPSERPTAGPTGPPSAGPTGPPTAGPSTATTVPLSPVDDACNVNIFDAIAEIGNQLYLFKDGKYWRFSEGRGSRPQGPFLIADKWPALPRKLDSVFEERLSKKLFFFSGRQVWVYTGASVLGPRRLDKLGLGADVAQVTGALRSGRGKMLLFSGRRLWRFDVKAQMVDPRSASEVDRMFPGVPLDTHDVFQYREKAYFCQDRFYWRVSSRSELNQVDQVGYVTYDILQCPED

| Ki [1] | Ki [2] | inhibition [3] | Ki [4] | inhibition [5] | Ki [6] | Ki [7] | Structure (SMILES) | other results |
| --- | --- | --- | --- | --- | --- | --- | --- | --- |
|  |  | 1% |  | 15% |  |  | CC(NC(=O)OCc1ccccc1)P(=O)(O)CC(COCc1ccccc1)C(=O)NC(Cc1c[nH]c2ccccc12)C(N)=O (stereo not drawn) |  |
|  |  | 2% |  | 45% | < 0.5 nM |  | CC(NC(=O)OCc1ccccc1)P(=O)(O)CC(CSCc1ccccc1)C(=O)NC(Cc1c[nH]c2ccccc12)C(N)=O (stereo not drawn) |  |
| 34 nM | 30 nM | 4% | 75 nM | 27% | 6 nM | 271 nM | CCCCCCCC(CP(=O)(O)C(Cc1ccccc1)NC(=O)OCc1ccccc1)C(=O)NC(Cc1c[nH]c2ccccc12)C(N)=O (stereo not drawn) |  |
| 22 nM | 65 nM |  | 202 nM | 45% | 40 nM | 192 nM | CC(C)CC(CP(=O)(O)C(Cc1ccccc1)NC(=O)OCc1ccccc1)C(=O)NC(Cc1c[nH]c2ccccc12)C(N)=O (stereo not drawn) | Ki [12]: 210 nM |
|  |  | 8% |  | 24% |  |  | CC(NC(=O)OCc1ccccc1)P(=O)(O)CC(Cc1ccccc1)C(=O)NC(Cc1c[nH]c2ccccc12)C(N)=O (stereo not drawn) |  |
|  |  | 3% |  | 23% |  |  | CC(NC(=O)OCc1ccccc1)P(=O)(O)CC(CCc1ccccc1)C(=O)NC(Cc1c[nH]c2ccccc12)C(N)=O (stereo not drawn) |  |
|  |  | 7% |  | 10% |  |  | NC(=O)C(Cc1c[nH]c2ccccc12)NC(=O)C(CCc1ccccc1)CP(=O)(O)C(Cc1ccccc1)NC(=O)OCc1ccccc1 (stereo not drawn) |  |
| 2 nM | 3 nM | 20% | 6 nM | 13% | 0.7 nM | 22 nM | COc1ccc(CSCC(CP(=O)(O)C(Cc2ccccc2)NC(=O)OCc2ccccc2)C(=O)NC(Cc2c[nH]c3ccccc23)C(N)=O)cc1 (stereo not drawn) |  |
|  |  | 4% |  | 30% |  |  | CC(NC(=O)OCc1ccccc1)P(=O)(O)CC(CCCc1ccccc1)C(=O)NC(Cc1c[nH]c2ccccc12)C(N)=O (stereo not drawn) |  |
|  |  | 0% |  | 20% |  |  | CC(CP(=O)(O)C(Cc1ccccc1)NC(=O)OCc1ccccc1)C(=O)NC(Cc1c[nH]c2ccccc12)C(N)=O (stereo not drawn) | inhibition [8]: 9%; inhibition [9]: 0%; inhibition [17]: 0%; inhibition [11]: 0% |

Further lines, the compound ahead of its results:

| Structure (SMILES) | Ki [1] | Ki [2] | inhibition [3] | Ki [4] | inhibition [5] | Ki [6] | Ki [7] | other results |
| --- | --- | --- | --- | --- | --- | --- | --- | --- |
| NC(=O)C(Cc1c[nH]c2ccccc12)NC(=O)C(CCCc1ccccc1)CP(=O)(O)C(Cc1ccccc1)NC(=O)CNc1ccccc1 (stereo not drawn) | 15 nM | 6 nM | 28% | 17 nM | 49% | 4.5 nM | 73 nM |  |
| CC(=O)NC(Cc1ccccc1)P(=O)(O)CC(CCCc1ccccc1)C(=O)NC(Cc1c[nH]c2ccccc12)C(N)=O (stereo not drawn) |  |  | 28% |  | 43% |  |  |  |
| NC(=O)[C@H](Cc1c[nH]c2ccccc12)NC(=O)C(CCCc1ccccc1)CP(=O)(O)C(Cc1ccccc1)NC(=O)OCc1ccccc1 (stereo partly drawn) |  |  | 0% |  | 0% |  |  | inhibition [8]: 2%; inhibition [9]: 6%; inhibition [10]: 1%; inhibition [11]: 14% |
| NC(=O)C(Cc1c[nH]c2ccccc12)NC(=O)C(CCCc1ccccc1)CP(=O)(O)C(Cc1ccccc1)NC(=O)COCc1ccccc1 (stereo not drawn) |  |  | 52% |  | 43% |  |  |  |
| NC(=O)C(Cc1c[nH]c2ccccc12)NC(=O)C(COCc1ccccc1)CP(=O)(O)C(Cc1ccccc1)NC(=O)OCc1ccccc1 (stereo not drawn) |  |  | 3% |  | 9% |  |  |  |
| NC(=O)[C@@H](Cc1c[nH]c2ccccc12)NC(=O)C(CCCc1ccccc1)CP(=O)(O)C(Cc1ccccc1)NC(=O)OCc1ccccc1 (stereo partly drawn) | 5 nM | 10 nM | 8% | 20 nM | 23% | 2.5 nM | 105 nM |  |
| NC(=O)C(Cc1c[nH]c2ccccc12)NC(=O)C(CCCc1ccccc1)CP(=O)(O)C(Cc1ccccc1)NC(=O)CNc1cc(Cl)ccc1O (stereo not drawn) | 10 nM | 34 nM | 65% | 30 nM | 72% | 7.5 nM | 63 nM |  |
| CC(C)CC(NC(=O)OCc1ccccc1)C(=O)NC(Cc1ccccc1)P(=O)(O)CC(CCCc1ccccc1)C(=O)NC(Cc1c[nH]c2ccccc12)C(N)=O (stereo not drawn) | 6 nM | 22 nM |  | 40 nM |  | 7 nM | 53 nM | inhibition [13]: 32%; inhibition [14]: 45% |
| CC(NC(=O)C(CCCc1ccccc1)CP(=O)(O)C(Cc1ccccc1)NC(=O)OCc1ccccc1)C(N)=O (stereo not drawn) |  |  | 0% |  | 9% |  |  | inhibition [9]: 31%; inhibition [15]: 20%; inhibition [11]: 45% |
| NC(=O)C(Cc1c[nH]c2ccccc12)NC(=O)C(CCCc1ccccc1)CP(=O)(O)C(Cc1ccccc1)NC(=O)c1cc2cc(Cl)cc(Cl)c2oc1=O (stereo not drawn) | 5 nM | 110 nM | 52% | 100 nM | 62% | 17 nM | 217 nM |  |
| NC(=O)C(Cc1c[nH]c2ccccc12)NC(=O)C(Cc1ccc2ccccc2c1)CP(=O)(O)C(Cc1ccccc1)NC(=O)OCc1ccccc1 (stereo not drawn) | 74 nM | 675 nM |  | 330 nM |  | 230 nM | 1350 nM | inhibition [16]: 0%; Ki [12]: 1800 nM |
| NC(=O)C(Cc1c[nH]c2ccccc12)NC(=O)C(CCc1ccc2ccccc2c1)CP(=O)(O)C(Cc1ccccc1)NC(=O)OCc1ccccc1 (stereo not drawn) | 12 nM | 55 nM |  | 30 nM | 0% | 34 nM | 125 nM | Ki [12]: 2100 nM |
| NC(=O)C(Cc1c[nH]c2ccccc12)NC(=O)C(CCCCc1ccccc1)CP(=O)(O)C(Cc1ccccc1)NC(=O)OCc1ccccc1 (stereo not drawn) | 33 nM | 70 nM | 7% | 145 nM | 5% | 4.3 nM | 580 nM |  |
